Published values pooled from the literature.
Each line is one published result; the experiments were not run side by side.

| SMILES | host | matrix | route | dose | setting | endpoint | value |
| --- | --- | --- | --- | --- | --- | --- | --- |
| CCc1nc2c(C)cc(N3CCN(CC(=O)N4CC(O)C4)CC3)cn2c1N(C)c1nc(-c2ccc(F)cc2)c(C#N)s1 | human | plasma | oral | 1000 mg | single dose, fed, healthy volunteers | AUC(0-inf) | 66000 ng·h/mL |
| COc1ccc([C@@H]2CN(C(=O)[C@@H](O)CO)C[C@@]2(C)[C@@H](C)O)cc1OC1CN(c2ccc(C)cn2)C1 | human | plasma | oral | 30 mg | single dose, healthy volunteers | AUC(0-inf) | 6330 ng·h/mL |
| CCN(CC)C(=O)[C@@]1(c2ccccc2)C[C@H]1CN | male cynomolgus monkey | plasma | oral | 30 mg/kg |  | Tmax | 4 h |
| CC(C)(NC(=O)O[C@@H]1CN2CCC1CC2)c1csc(-c2ccc(F)cc2)n1 | female CD-1 mouse | brain | intraperitoneal | 10 mg/kg | single dose | tissue/plasma ratio | 0.86 |
| CC(C)(C)c1ccc(O)c(CN(Cc2cc(C(C)(C)C)ccc2O)C2CCC(NC(N)=O)CC2)c1 (centres unmarked) | male C57BL/6 mouse | brain | intraperitoneal | 10 mg/kg | single dose | tissue/plasma ratio | 0.79 |
| CC(C)n1cc(C#N)c2cc(-n3cc(C(=O)O)cn3)ccc21 | male human | plasma | oral | 600 mg | single dose, fasted, healthy volunteers | AUC(0-inf) | 99800 ng·h/mL |
| CC(C)Oc1cccc(-c2cnc(N3CCC(C(N)=O)CC3)s2)c1 | male Swiss mouse | brain | oral | 30 mg/kg | single dose | tissue/plasma ratio | 0.29 |
| COc1cc(C(=O)NC2CCN(C)CC2)c(F)cc1Nc1ncc(C(F)(F)F)c(Oc2cccc3c2C(=O)N(C)C3)n1 | human | plasma | oral | 10 mg | multiple doses, once daily, steady state, patients | AUC | 0.816 µM·h |
| CN(C(=O)n1cnc(-c2ccc[n+]([O-])c2)c1)C1CCCCC1 | male cynomolgus monkey | plasma | oral | 0.1 mg/kg |  | Tmax | 1 h |
| Cn1cc(-c2ccc(S(=O)(=O)[C@@H]3C[C@@H](C(=O)NC4(C#N)CC4)N(C(=O)C4(C(F)(F)F)CC4)C3)c(C(F)(F)F)c2)cn1 | human | plasma | oral | 600 mg | single dose, fasted, healthy volunteers | AUC(0-inf) | 28700 ng·h/mL |
| CC(C)(O)c1ccccc1-c1ccc2[nH]c(/C=C/c3ccc(C(F)(F)F)cc3)nc2c1 | male human | plasma | oral | 2 mg | single dose, fasted | AUC(0-t) | 94.7 ng·h/mL |
